*1 amine or outer side, *2 acyl side, *3 side chain or, on linkers, in order; H or OH if unused. Where a SMILES comes first, the peptide text is derived from it. The star is where a group is joined. NH(CH2)3O(βDGlc) = OC[C@H]1O[C@@H](OCCCN*)[C@H](O)[C@@H](O)[C@@H]1O; Glutaryl = O=C(CCCC(=O)[*:2])[*:1]
Legend:
[1] = Binding affinity to GLUT1 in human NCI-H460 cells assessed as cytotoxicity by measuring reduction in cell viability measured after 24 hrs by CCK8 assay
[2] = Binding affinity to GLUT1 in human PC3 cells assessed as cytotoxicity by measuring reduction in cell viability measured after 24 hrs by CCK8 assay
[3] = target: T1, Solute carrier family 2, facilitated glucose transporter member 1 (Homo sapiens, UniProt P11166); assay: Binding affinity to GLUT1 in human A549 cells assessed as cytotoxicity by measuring reduction in cell viability measured after 24 hrs by CCK8 assay
T1 sequence (P11166 whole entry): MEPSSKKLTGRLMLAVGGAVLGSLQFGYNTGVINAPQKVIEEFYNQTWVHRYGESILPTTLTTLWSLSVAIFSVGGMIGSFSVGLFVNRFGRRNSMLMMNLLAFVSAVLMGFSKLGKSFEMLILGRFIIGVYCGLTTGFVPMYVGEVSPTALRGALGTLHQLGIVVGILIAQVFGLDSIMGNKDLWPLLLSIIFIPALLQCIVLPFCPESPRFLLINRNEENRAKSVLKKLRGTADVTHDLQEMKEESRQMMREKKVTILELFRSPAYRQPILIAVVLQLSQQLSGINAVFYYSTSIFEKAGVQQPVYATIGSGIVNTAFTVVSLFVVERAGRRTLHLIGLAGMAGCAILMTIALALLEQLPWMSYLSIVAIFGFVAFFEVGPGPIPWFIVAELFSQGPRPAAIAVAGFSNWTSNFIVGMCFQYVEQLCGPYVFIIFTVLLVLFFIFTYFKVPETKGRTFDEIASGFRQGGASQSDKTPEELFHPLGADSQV
Summary of the method: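 Cells (A549, H460, H1437, PC-3, HGC-27, MDA-MB-231, HEK-293T, L-02) seeded at about 2×10^3/well and grown overnight. Treated 24 h with a peptide concentration series in serum-free medium. Viability by CCK-8; IC50 taken as 50% inhibition versus untreated cells. Average of three experiments, each in triplicate.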

[4] = Binding affinity to GLUT1 in human MDA-MB-231 cells assessed as cytotoxicity by measuring reduction in cell viability measured after 24 hrs by CCK8 assay
[5] = Binding affinity to GLUT1 in human L02 cells assessed as cytotoxicity by measuring reduction in cell viability measured after 24 hrs by CCK8 assay
[6] = Binding affinity to GLUT1 in human HGC27 cells assessed as cytotoxicity by measuring reduction in cell viability measured after 24 hrs by CCK8 assay
[7] = Binding affinity to GLUT1 in human A549 cells assessed as cytotoxicity by measuring reduction in cell viability measured after 24 hrs by CCK8 assay
[8] = Binding affinity to GLUT1 in human NCI-H1437 cells assessed as cytotoxicity by measuring reduction in cell viability measured after 24 hrs by CCK8 assay

Structure (SMILES) | IC50 [1] [µM] | IC50 [2] [µM] | IC50 [3] [µM] | IC50 [4] [µM] | IC50 [5] [µM] | IC50 [6] [µM] | IC50 [7] [µM] | IC50 [8] [µM]
CC[C@H](C)[C@H](NC(=O)[C@H](Cc1ccccc1)NC(=O)[C@H](CCCNC(=N)N)NC(=O)[C@H](C)NC(=O)[C@@H](NC(=O)[C@H](CO)NC(=O)[C@H](CCCNC(=N)N)NC(=O)[C@H](CCSC)NC(=O)[C@H](C)NC(=O)[C@H](CCCNC(=N)N)NC(=O)[C@H](Cc1ccccc1)NC(=O)[C@H](Cc1c[nH]c2ccccc12)NC(=O)CNC(=O)[C@H](CCCNC(=N)N)NC(=O)CCCC(=O)NCCCO[C@@H]1O[C@H](CO)[C@@H](O)[C@H](O)[C@H]1O)[C@@H](C)CC)C(=O)N[C@@H](C)C(=O)N[C@@H](CCCNC(=N)N)C(=O)N[C@@H](CCC(=O)O)C(=O)N[C@@H](CCCNC(=N)N)C(=O)N[C@@H](CC(C)C)C(=O)N[C@@H](CCCNC(=N)N)C(=O)N[C@@H](CCC(=O)O)C(=O)N[C@@H](Cc1cnc[nH]1)C(=O)N[C@@H](CC(C)C)C(=O)O ({NH(CH2)3O(βDGlc)-Glutaryl}-RGWFRAMRSIARFIARERLREHL-OH) | 8.5 | 6.9 | 9.6 | 10.1 | 25.9 | 12.6 |  | 
CC[C@H](C)[C@H](NC(=O)[C@H](Cc1ccccc1)NC(=O)[C@H](CCCNC(=N)N)NC(=O)[C@H](C)NC(=O)[C@@H](NC(=O)[C@H](CO)NC(=O)[C@H](CCCNC(=N)N)NC(=O)[C@H](CCSC)NC(=O)[C@H](C)NC(=O)[C@H](CCCNC(=N)N)NC(=O)[C@H](Cc1ccccc1)NC(=O)[C@H](Cc1c[nH]c2ccccc12)NC(=O)CNC(=O)[C@@H](N)CCCNC(=N)N)[C@@H](C)CC)C(=O)N[C@@H](C)C(=O)N[C@@H](CCCNC(=N)N)C(=O)N[C@@H](CCC(=O)O)C(=O)N[C@@H](CCCNC(=N)N)C(=O)N[C@@H](CC(C)C)C(=O)N[C@@H](CCCNC(=N)N)C(=O)N[C@@H](CCC(=O)O)C(=O)N[C@@H](Cc1cnc[nH]1)C(=O)N[C@@H](CC(C)C)C(=O)O (H-RGWFRAMRSIARFIARERLREHL-OH) | 12.9 | 15.6 |  | 10.5 | 12.6 | 12.5 | 14.3 | 16.5

— BindingDB's records for doi:10.1021/acs.jmedchem.9b00634 (2019)
